How the values were obtained:
[1] = system: PC-3; test: Growth inhibitory effect was assessed against the human prostate tumor cell line PC-3 using MTT assay; assay type: functional; settings: read-out: ID50 (the source's name)
Procedure, shortened: (§1)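 Cells seeded at 500 per well and incubated overnight at 37 °C in humidified 95% air/5% CO2, then exposed to serially diluted drug for 6 days, each concentration in quadruplicate, with buffer controls. MTT (5 mg/mL solution) added for 4 h at 37 °C; lysed overnight at 37 °C in SDS/DMF buffer, pH 4.8; absorbance at 570 nm. ID50 is the concentration giving 50% growth inhibition.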

[2] = system: DuPro; test: Growth inhibitory effect was assessed against the human prostate tumor cell line DuPro using MTT assay; assay type: functional; settings: read-out: ID50 (the source's name); procedure, shortened: as §1
[3] = system: Mus musculus; test: Toxicity studies on male athymic NCr-nu mice administered ip daily for 5 consecutive days then rested for 10 days, and a second cycle of treatment also followed the q1d x 5 schedule; Death of all treated mice; assay type: organism-based; settings: in vivo, 240 h
[4] = system: DU-145; test: Growth inhibitory effect was assessed against the human prostate tumor cell line Du-145 using MTT assay; assay type: functional; settings: read-out: ID50 (the source's name); procedure, shortened: as §1
[5] = (§2) Toxicity studies on male athymic NCr-nu mice administered ip daily for 5 consecutive days then rested for 10 days, and a second cycle of treatment also followed the q1d x 5 schedule; assay type: organism-based; settings: mouse, in vivo, read-out: Lethality
[6] = system: Mus musculus; test: as §2; assay type: organism-based; settings: in vivo, 240 h
[7] = system: Mus musculus; test: Toxicity studies on male athymic NCr-nu mice administered ip daily for 5 consecutive days then rested for 10 days, and a second cycle of treatment also followed the q1d x 5 schedule; Two treatment-related deaths out of three animals; assay type: organism-based; settings: in vivo, 240 h
[8] = system: Mus musculus; test: Toxicity studies on male athymic NCr-nu mice administered ip daily for 5 consecutive days then rested for 10 days, and a second cycle of treatment also followed the q1d x 5 schedule; Death of all three mice; assay type: organism-based; settings: in vivo, 240 h

Compound	IC50 [1]	IC50 [2]	Lethal dose [3]	IC50 [4]	mortality at 240 h [5]	Lethal dose [6]	Lethal dose [7]	Lethal dose [8]
CCNCC1CC1CNCC1CC1CNCC1CC1CNCC.Cl (stereo not given)	> 31500 nM	630 nM	75 mg/kg	80 nM	–	–	–	–
CCNCCCCNCCCCNCCCCNCCCCNCC1CC1CNCCCCNCCCCNCCCCNCCCCNCC (stereo not given)	400 nM	340 nM	–	200 nM	100%	–	–	–
CCNCCCCNCC1CC1CNCCCCNCCCCNCC1CC1CNCCCCNCCCCNCC1CC1CNCCCCNCC.Cl (stereo not given)	300 nM	200 nM	–	220 nM	–	25 mg/kg	–	–
CCNCCCCNCC1CC1CNCCCCNCC1CC1CNCCCCNCC.Cl (stereo not given)	> 31200 nM	380 nM	–	120 nM	–	–	25 mg/kg	–
CCNCC1CC1CNCCCCNCC1CC1CNCC.Cl (stereo not given)	> 31200 nM	260 nM	–	60 nM	–	–	–	75 mg/kg

— ChEMBL document CHEMBL1136801, “Cyclopropane-containing polyamine analogues are efficient growth inhibitors of a human prostate tumor xenograft in nude mice” (J Med Chem, 2003)
